# Active and inactive are the calls of the source. No cut-off for these calls is given here.
# Columns and labels:
# [1] = tested on: HT-29; experiment: Antiproliferative activity against human HT-29 cells by MTT assay; type: functional, cell-based
# Method in brief: (§1)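 MTT assay. Cells were grown in DMEM/RPMI 1640 with 10% FBS, penicillin and streptomycin at 37 °C under 5% CO2. After a PBS wash, cells got 0.5 mg/mL MTT for 3 h at 37 °C. Formazan was dissolved in DMSO and absorbance read at 570 nm. Inhibition was expressed as a percentage and IC50 calculated. Means ± SD come from three separate experiments.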
# [2] = tested on: HepG2; experiment: Antiproliferative activity against human HepG2 cells by MTT assay; type: functional, cell-based; method in brief: as §1
# [3] = Antiproliferative activity against rat 9L-2 cells by MTT assay; type: functional, cell-based; method in brief: as §1
# [4] = Cytotoxicity against human CCD-841 cells by MTT assay; type: cell-based; method in brief: as §1
# [5] = tested on: HT-29; experiment: Antitumor activity against human HT-29 cells xenografted in nude BALB/c mouse assessed as reduction in tumor volume at 40 mg/kg, ip dosed every day for 21 days; type: functional, organism-based
# [6] = tested on: HT-29; experiment: Antitumor activity against human HT-29 cells xenografted in nude BALB/c mouse assessed as tumor weight level at 40 mg/kg, ip dosed every day for 21 days (reference value: 1.49 +/- 0.27 g); type: functional
# [7] = tested on: HT-29; experiment: Induction of apoptosis in human HT-29 cells at 2.5 uM incubated for 72 hrs by FITC-AnnexinV/PI staining based flow cytometry relative to control; type: functional
# Method in brief: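 HT29 cells were cultured 12 h, then exposed to compound (0.4, 1.0, 2.5 µM) or vehicle for 72 h. Harvested cells were stained with Annexin V and PI, and apoptotic cell percentages measured by flow cytometry. Means ± SD come from three separate experiments.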
# [8] = tested on: HT-29; experiment: Induction of apoptosis in human HT-29 cells assessed as increase in Bax protein level at 2.5 uM incubated for 72 hrs by Western blot analysis; type: functional, cell-based
# Method in brief: (§2)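 HT29 cells (1.5×10^5/mL) were treated for 72 h and lysed. Lysate (0.05 mg/lane) was run on 12% SDS-PAGE and transferred to nitrocellulose. After blocking in 5% non-fat milk, blots were probed for Bax, Bcl-2, cleaved caspase-3, cleaved PARP, LC3, p62 and beclin-1. Levels were normalised to β-actin, and means ± SD taken from three independent assays.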
# [9] = tested on: HT-29; experiment: Induction of apoptosis in human HT-29 cells assessed as reduction in Bcl2 protein level at 2.5 uM incubated for 72 hrs by Western blot analysis; type: functional, cell-based; method in brief: as §2
# [10] = tested on: HT-29; experiment: Induction of apoptosis in human HT-29 cells assessed as increase in cleaved PARP protein level at 2.5 uM incubated for 72 hrs by Western blot analysis; type: functional, cell-based; method in brief: as §2
# [11] = tested on: HT-29; experiment: Induction of apoptosis in human HT-29 cells assessed as increase in cleaved caspase-3 protein level at 2.5 uM incubated for 72 hrs by Western blot analysis; type: functional, cell-based; method in brief: as §2
# [12] = tested on: HT-29; experiment: Induction of autophagy in human HT-29 cells assessed as increase in LC3-II protein level at 2.5 uM incubated for 72 hrs by Western blot analysis; type: functional, cell-based; method in brief: as §2
# [13] = tested on: HT-29; experiment: Induction of autophagy in human HT-29 cells assessed as increase in Beclin-1 protein level at 2.5 uM incubated for 72 hrs by Western blot analysis; type: functional, cell-based; method in brief: as §2
# [14] = tested on: HT-29; experiment: Induction of autophagy in human HT-29 cells assessed as reduction in p62 protein level at 2.5 uM incubated for 72 hrs by Western blot analysis; type: functional, cell-based
# Method in brief: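 HT29 cells (1.5×10^5/mL) exposed to compound or vehicle for 72 h, then lysed. Lysates (0.05 mg/lane) run on 12% SDS-PAGE, transferred to nitrocellulose, blocked with 5% non-fat milk and probed for LC3, p62, beclin-1 and β-actin. Bands quantified relative to β-actin, with LC3-II/LC3-I ratio also calculated; means ± SD from three independent assays.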
# [15] = Dissociation constant, pKa of the compound; type: physicochemical
# [16] = tested on: HT-29; experiment: Induction of apoptosis in human HT-29 cells at 10 uM incubated for 72 hrs by FITC-AnnexinV/PI staining based flow cytometry relative to control; type: functional
# Method in brief: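 HT29 cells cultured 12 h, then exposed to compound or vehicle for 72 h. Harvested cells stained with Annexin V plus a viability dye for 15 min at 37 °C. Percentage of apoptotic cells determined by flow cytometry; means ± SD from three separate experiments, compared with control.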
# [17] = tested on: HT-29; experiment: Induction of apoptosis in human HT-29 cells assessed as increase in Bax protein level at 10 uM incubated for 72 hrs by Western blot analysis; type: functional, cell-based
# Method in brief: (§3)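 HT29 cells (1.5 × 10^5/mL) treated 72 h with compound or vehicle. Lysates loaded at 0.05 mg/lane on 12% SDS-PAGE, transferred to nitrocellulose, blocked in 5% non-fat milk. Probed with antibodies to Bax, Bcl-2, cleaved caspase-3, cleaved PARP, LC3, p62 and beclin-1. Bands quantified relative to β-actin; three independent assays, means ± SD.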
# [18] = tested on: HT-29; experiment: Induction of apoptosis in human HT-29 cells assessed as reduction in Bcl2 protein level at 10 uM incubated for 72 hrs by Western blot analysis; type: functional, cell-based; method in brief: as §3
# [19] = tested on: HT-29; experiment: Induction of apoptosis in human HT-29 cells assessed as increase in cleaved PARP protein level at 10 uM incubated for 72 hrs by Western blot analysis; type: functional, cell-based; method in brief: as §3
# [20] = tested on: HT-29; experiment: Induction of apoptosis in human HT-29 cells assessed as increase in cleaved caspase-3 protein level at 10 uM incubated for 72 hrs by Western blot analysis; type: functional, cell-based; method in brief: as §3
# [21] = tested on: HT-29; experiment: Induction of autophagy in human HT-29 cells assessed as increase in LC3-II protein level at 10 uM incubated for 72 hrs by Western blot analysis; type: functional, cell-based; method in brief: as §3
# [22] = tested on: HT-29; experiment: Induction of autophagy in human HT-29 cells assessed as increase in Beclin-1 protein level at 10 uM incubated for 72 hrs by Western blot analysis; type: functional, cell-based; method in brief: as §3
# [23] = tested on: HT-29; experiment: Induction of autophagy in human HT-29 cells assessed as reduction in p62 protein level at 10 uM incubated for 72 hrs by Western blot analysis; type: functional, cell-based; method in brief: as §3
compound,measurement,setting,value
C/C=C/C(=O)OCC1=CCCCC1=O,IC50,[1],4.37 µM
same,IC50,[2],5.93 µM
same,IC50,[3],7.79 µM
same,IC50,[4],7.83 µM
same,Activity,[5],Active
same,Activity,[6],0.81 g
same,Activity,[7],28.8%
same,Activity,[8],Active
same,Activity,[9],Active
same,Activity,[10],Active
same,Activity,[11],Active
same,Activity,[12],Active
same,Activity,[13],Active
same,Activity,[14],Active
COc1cc(-c2nc(N)cc3c2[nH]c2ccccc23)cc(OC)c1OC,IC50,[1],13.5 µM
same,IC50,[2],17.1 µM
COc1cc(-c2nc(N(C(=O)OCC3=CCCCC3=O)C(=O)OCC3=CCCCC3=O)cc3c2[nH]c2ccccc23)cc(OC)c1OC,pKa,[15],5.3
same,IC50,[1],1.45 µM
same,IC50,[2],2.69 µM
same,IC50,[3],4.85 µM
same,IC50,[4],28.1 µM
COc1ccc2c(c1)[nH]c1c(C)nccc12 [HARMINE],IC50,[1],41.8 µM
same,IC50,[2],49.6 µM
same,IC50,[3],47.8 µM
same,IC50,[4],> 50 µM
same,Activity,[16],20.9%
same,Activity,[17],Active
same,Activity,[18],Active
same,Activity,[19],Active
same,Activity,[20],Active
same,Activity,[21],Active
same,Activity,[22],Active
same,Activity,[23],Active

# From ChEMBL document CHEMBL4622976, “Development of pH/Glutathione-Responsive Theranostic Agents Activated by Glutathione S-Transferase π for Human Colon Cancer” (J Med Chem, 2020)
